Reference: ChEMBL document CHEMBL2311423, “Novel carbocyclic nucleoside analogs suppress glomerular mesangial cells proliferation and matrix protein accumulation through ROS-dependent mechanism in the diabetic milieu” (Bioorg Med Chem Lett, 2013)
Activity calls are given as the source filed them. The calls are words filed in the database; no cut-off is given here.

Key:
Assay type in all cases: functional
[1] = Antidiabetic nephropathic activity in rat glomerular mesangial cells assessed as reduction of high-glucose induced fibronectin expression at 10 uM treated 12 to 24 hrs after serum-deprivation measured after 24 hrs by Western blot analysis relative to beta-actin expression
[2] = Antidiabetic nephropathic activity in rat glomerular mesangial cells assessed as reduction of high-glucose induced fibronectin expression at 1 uM treated 12 to 24 hrs after serum-deprivation measured after 24 hrs by Western blot analysis relative to beta-actin expression
Rattus norvegicus = species on record: Rattus norvegicus; assay: Antidiabetic nephropathic activity in rat glomerular mesangial cells assessed as reduction of high-glucose induced cell proliferation at 1 to 10 uM treated 12 after serum-deprivation measured after 24 hrs by MTT assay
Procedure, shortened: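 Rat glomerular mesangial cells serum-deprived 12 h, then given high glucose (25 mM) for 24 h with or without compound at different concentrations. Proliferation read by MTT assay after 24 h, compared against normal-glucose cells.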

[3] = Antidiabetic nephropathic activity in rat glomerular mesangial cells assessed as reduction of high-glucose induced NADPH-dependent ROS production by measuring NADPH oxidase activity at 1 uM treated 12 after serum-deprivation measured after 24 hrs by DHE staining
Procedure, shortened: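 Rat glomerular mesangial cells serum-deprived 12 h, then given high glucose (25 mM) for 24 h with or without compound. NADPH-dependent superoxide generation (NADPH oxidase activity) measured in parallel with DHE staining. Superoxide expressed as relative light units per mg protein.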

Row | Structure (SMILES) | Activity [1] | Activity [2] | Activity (Rattus norvegicus) | Activity [3]
1 | CCOC(=O)[C@H]1C[C@H](n2cc(C)c(=O)n(C(=O)c3ccccc3)c2=O)C[C@H]1C(=O)OCC | 66 a.u. | 68 a.u. |  | 
2 | CCOC(=O)[C@H]1C[C@H](n2ccc(=O)n(C(=O)c3ccccc3)c2=O)C[C@H]1C(=O)OCC | 20 a.u. | 26 a.u. | Active | Active
3 | CCOC(=O)[C@@H]1CC(n2ccc(=O)n(C(=O)c3ccccc3)c2=O)C[C@H]1C(=O)OCC (racemic) | 60 a.u. | 67 a.u. |  | 
4 | CC(=O)OC[C@@H]1C[C@@H](n2ccc(=O)n(C(=O)c3ccccc3)c2=O)C[C@@H]1COC(C)=O | 57 a.u. | 64 a.u. |  | 
5 | CC(=O)OC[C@@H]1CC(n2ccc(=O)n(C(=O)c3ccccc3)c2=O)C[C@H]1COC(C)=O (racemic) | 52 a.u. | 55 a.u. |  | 
6 | CC(=O)OC[C@@H]1C[C@@H](n2cc(C)c(=O)n(C(=O)c3ccccc3)c2=O)C[C@@H]1COC(C)=O | 40 a.u. | 65 a.u. |  | 
7 | CC(=O)OC[C@@H]1CC(n2cc(C)c(=O)n(C(=O)c3ccccc3)c2=O)C[C@H]1COC(C)=O (racemic) | 53 a.u. | 59 a.u. |  | 
8 | CCOC(=O)[C@@H]1CC(n2cc(C)c(=O)n(C(=O)c3ccccc3)c2=O)C[C@H]1C(=O)OCC (racemic) | 20 a.u. | 25 a.u. | Active | Active
